Measured values reported in ChEMBL document CHEMBL1126973, “Synthesis and tubulin binding of novel C-10 analogues of colchicine” (J Med Chem, 1993).
pIC50: −log10 of the molar value.

species on record: Mus musculus; assay: Percent inhibition of [3H]-colchicine binding to tubulin with molar ratio of 1:1 (inhibitor: [3H]-colchicine); format: functional; details: not given
How it was run: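 5 µM ligand, 5 µM tubulin and 5 µM [3H]colchicine in PMEG buffer (PME plus 0.1 mM GTP) were incubated 1.5 h at 37 °C, then quenched on ice. Bound label was separated by centrifuged G-50 gel filtration and counted by scintillation. Percent inhibition is relative to a no-ligand control, run in quadruplicate and averaged.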

| Structure (SMILES) | Inhibition |
| --- | --- |
| CCC(C)c1ccc2c(cc1=O)[C@@H](NC(C)=O)CCc1cc(OC)c(OC)c(OC)c1-2 (some centres not stated) | 19.6% |
| COc1cc2c(c(OC)c1OC)-c1ccc(I)c(=O)cc1[C@@H](NC(C)=O)CC2 | 74% |
| COc1cc2c(c(OC)c1OC)-c1ccc(OC(C)C)c(=O)cc1[C@@H](NC(C)=O)CC2 | 10.1% |
| COc1cc2c(c(OC)c1OC)-c1ccc(Br)c(=O)cc1[C@@H](NC(C)=O)CC2 | 59.4% |
| COc1cc2c(c(OC)c1OC)-c1ccc(C(C)C)c(=O)cc1[C@@H](NC(C)=O)CC2 | 44.9% |
| COc1cc2c(c(OC)c1OC)-c1ccc(C(C)(C)C)c(=O)cc1[C@@H](NC(C)=O)CC2 | 21.9% |
| COc1cc2c(c(OC)c1OC)-c1ccc(N=[N+]=[N-])c(=O)cc1[C@@H](NC(C)=O)CC2 | 51.1% |
| CCc1ccc2c(cc1=O)[C@@H](NC(C)=O)CCc1cc(OC)c(OC)c(OC)c1-2 | 54.9% |
| CCOc1ccc2c(cc1=O)[C@@H](NC(C)=O)CCc1cc(OC)c(OC)c(OC)c1-2 | 24.6% |
| COc1cc2c(c(OC)c1OC)-c1ccc(-c3ccccc3)c(=O)cc1[C@@H](NC(C)=O)CC2 | 10.6% |
| COc1cc2c(c(OC)c1OC)-c1ccc(Cl)c(=O)cc1[C@@H](NC(C)=O)CC2 | 57.2% |
| CCCCc1ccc2c(cc1=O)[C@@H](NC(C)=O)CCc1cc(OC)c(OC)c(OC)c1-2 | 13.9% |
| COc1cc2c(c(OC)c1OC)-c1ccc(C)c(=O)cc1[C@@H](NC(C)=O)CC2 | 56.6% |
| CCCOc1ccc2c(cc1=O)[C@@H](NC(C)=O)CCc1cc(OC)c(OC)c(OC)c1-2 | 16.6% |
| COc1cc2c(c(OC)c1OC)-c1ccc(CC(C)C)c(=O)cc1[C@@H](NC(C)=O)CC2 | 13.4% |
| CCCc1ccc2c(cc1=O)[C@@H](NC(C)=O)CCc1cc(OC)c(OC)c(OC)c1-2 | 41.7% |
| COc1cc2c(c(OC)c1OC)-c1ccc(F)c(=O)cc1[C@@H](NC(C)=O)CC2 | 11% |
| COc1cc2c(c(OC)c1OC)-c1cccc(=O)cc1[C@@H](NC(C)=O)CC2 [CHOLCHICIDE] | 13.2% |
| COc1cc2c(c(OC)c1OC)-c1ccc(OC)c(=O)cc1[C@@H](NC(C)=O)CC2 [COLCHICINE] | 37.2% |

species on record: Mus musculus; assay: Percent inhibition of [3H]colchicine binding to tubulin with molar ratio of 1:10 (inhibitor: [3H]colchicine); format: functional; details: not given

| Structure (SMILES) | Inhibition |
| --- | --- |
| CCC(C)c1ccc2c(cc1=O)[C@@H](NC(C)=O)CCc1cc(OC)c(OC)c(OC)c1-2 (some centres not stated) | 57.1% |
| COc1cc2c(c(OC)c1OC)-c1ccc(I)c(=O)cc1[C@@H](NC(C)=O)CC2 | 98.3% |
| COc1cc2c(c(OC)c1OC)-c1ccc(OC(C)C)c(=O)cc1[C@@H](NC(C)=O)CC2 | 50.5% |
| COc1cc2c(c(OC)c1OC)-c1ccc(Br)c(=O)cc1[C@@H](NC(C)=O)CC2 | 97.4% |
| COc1cc2c(c(OC)c1OC)-c1ccc(C(C)C)c(=O)cc1[C@@H](NC(C)=O)CC2 | 90% |
| COc1cc2c(c(OC)c1OC)-c1ccc(C(C)(C)C)c(=O)cc1[C@@H](NC(C)=O)CC2 | 69.4% |
| COc1cc2c(c(OC)c1OC)-c1ccc(N=[N+]=[N-])c(=O)cc1[C@@H](NC(C)=O)CC2 | 95.8% |
| CCc1ccc2c(cc1=O)[C@@H](NC(C)=O)CCc1cc(OC)c(OC)c(OC)c1-2 | 96.5% |
| CCOc1ccc2c(cc1=O)[C@@H](NC(C)=O)CCc1cc(OC)c(OC)c(OC)c1-2 | 75% |
| COc1cc2c(c(OC)c1OC)-c1ccc(-c3ccccc3)c(=O)cc1[C@@H](NC(C)=O)CC2 | 25.6% |
| COc1cc2c(c(OC)c1OC)-c1ccc(Cl)c(=O)cc1[C@@H](NC(C)=O)CC2 | 96.2% |
| CCCCc1ccc2c(cc1=O)[C@@H](NC(C)=O)CCc1cc(OC)c(OC)c(OC)c1-2 | 24.7% |
| COc1cc2c(c(OC)c1OC)-c1ccc(C)c(=O)cc1[C@@H](NC(C)=O)CC2 | 96.7% |
| CCCOc1ccc2c(cc1=O)[C@@H](NC(C)=O)CCc1cc(OC)c(OC)c(OC)c1-2 | 54.8% |
| COc1cc2c(c(OC)c1OC)-c1ccc(CC(C)C)c(=O)cc1[C@@H](NC(C)=O)CC2 | 36.7% |
| CCCc1ccc2c(cc1=O)[C@@H](NC(C)=O)CCc1cc(OC)c(OC)c(OC)c1-2 | 89.2% |
| COc1cc2c(c(OC)c1OC)-c1ccc(F)c(=O)cc1[C@@H](NC(C)=O)CC2 | 50.2% |
| COc1cc2c(c(OC)c1OC)-c1cccc(=O)cc1[C@@H](NC(C)=O)CC2 [CHOLCHICIDE] | 53.7% |
| COc1cc2c(c(OC)c1OC)-c1ccc(OC)c(=O)cc1[C@@H](NC(C)=O)CC2 [COLCHICINE] | 89.7% |

species on record: Mus musculus; assay: Concentration required to effect a 50% reduction in microtubule polymerization; format: functional; details: read-out: I50
How it was run: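 GTP was added to 1 mM final and the sample warmed to 37 °C. Turbidity was followed at 400 nm, and percent inhibition was taken from plateau absorbance versus a no-ligand control. I50 was interpolated from the inhibition–concentration plot.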

| Structure (SMILES) | pIC50 |
| --- | --- |
| CCC(C)c1ccc2c(cc1=O)[C@@H](NC(C)=O)CCc1cc(OC)c(OC)c(OC)c1-2 (some centres not stated) | 5.00 |
| COc1cc2c(c(OC)c1OC)-c1ccc(OC(C)C)c(=O)cc1[C@@H](NC(C)=O)CC2 | 4.64 |
| CCOc1ccc2c(cc1=O)[C@@H](NC(C)=O)CCc1cc(OC)c(OC)c(OC)c1-2 | 5.21 |
| COc1cc2c(c(OC)c1OC)-c1ccc(-c3ccccc3)c(=O)cc1[C@@H](NC(C)=O)CC2 | 4.24 |
| CCCCc1ccc2c(cc1=O)[C@@H](NC(C)=O)CCc1cc(OC)c(OC)c(OC)c1-2 | 4.59 |
| CCCOc1ccc2c(cc1=O)[C@@H](NC(C)=O)CCc1cc(OC)c(OC)c(OC)c1-2 | 4.96 |
| COc1cc2c(c(OC)c1OC)-c1ccc(CC(C)C)c(=O)cc1[C@@H](NC(C)=O)CC2 | 5.07 |
| COc1cc2c(c(OC)c1OC)-c1ccc(F)c(=O)cc1[C@@H](NC(C)=O)CC2 | 5.09 |
| COc1cc2c(c(OC)c1OC)-c1cccc(=O)cc1[C@@H](NC(C)=O)CC2 [CHOLCHICIDE] | 5.10 |
| COc1cc2c(c(OC)c1OC)-c1ccc(OC)c(=O)cc1[C@@H](NC(C)=O)CC2 [COLCHICINE] | 5.29 |

Stronger by pIC50, values ahead:

| pIC50 | Structure (SMILES) |
| --- | --- |
| 5.42 | COc1cc2c(c(OC)c1OC)-c1ccc(I)c(=O)cc1[C@@H](NC(C)=O)CC2 |
| 5.48 | COc1cc2c(c(OC)c1OC)-c1ccc(Br)c(=O)cc1[C@@H](NC(C)=O)CC2 |
| 5.38 | COc1cc2c(c(OC)c1OC)-c1ccc(C(C)C)c(=O)cc1[C@@H](NC(C)=O)CC2 |
| 5.38 | COc1cc2c(c(OC)c1OC)-c1ccc(C(C)(C)C)c(=O)cc1[C@@H](NC(C)=O)CC2 |
| 5.38 | COc1cc2c(c(OC)c1OC)-c1ccc(N=[N+]=[N-])c(=O)cc1[C@@H](NC(C)=O)CC2 |
| 5.38 | CCc1ccc2c(cc1=O)[C@@H](NC(C)=O)CCc1cc(OC)c(OC)c(OC)c1-2 |
| 5.43 | COc1cc2c(c(OC)c1OC)-c1ccc(Cl)c(=O)cc1[C@@H](NC(C)=O)CC2 |
| 5.39 | COc1cc2c(c(OC)c1OC)-c1ccc(C)c(=O)cc1[C@@H](NC(C)=O)CC2 |
| 5.46 | CCCc1ccc2c(cc1=O)[C@@H](NC(C)=O)CCc1cc(OC)c(OC)c(OC)c1-2 |
